Among the data in article PMC5561660 (Organic & biomolecular chemistry, 2017) are Ki, σ1/VAChT and σ2/VAChT values, retold here.

SMILES strings stand for the structures. Read-outs that look alike come from different tables or passages of the source.

In assay [1] the target is T1, human VAChT (Homo sapiens, UniProt Q16572).
T1 sequence (Q16572 1-532): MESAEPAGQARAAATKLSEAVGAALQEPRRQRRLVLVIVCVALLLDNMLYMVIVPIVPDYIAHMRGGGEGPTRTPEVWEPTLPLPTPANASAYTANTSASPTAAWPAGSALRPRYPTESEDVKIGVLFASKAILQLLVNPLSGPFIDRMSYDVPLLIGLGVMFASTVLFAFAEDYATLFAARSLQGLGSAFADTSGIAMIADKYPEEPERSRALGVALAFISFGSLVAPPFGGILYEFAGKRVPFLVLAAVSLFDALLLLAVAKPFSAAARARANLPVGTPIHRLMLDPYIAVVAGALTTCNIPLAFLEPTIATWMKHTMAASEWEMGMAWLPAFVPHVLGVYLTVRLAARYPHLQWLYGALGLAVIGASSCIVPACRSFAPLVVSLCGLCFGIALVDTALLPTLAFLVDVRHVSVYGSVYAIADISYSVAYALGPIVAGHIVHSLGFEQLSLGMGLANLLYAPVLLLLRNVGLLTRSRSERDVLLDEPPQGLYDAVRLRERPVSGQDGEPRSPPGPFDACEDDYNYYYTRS
The following applies: read-out: Ki VAChT, mean ± SEM, cited from earlier work.

Assay [2] deals with σ1 receptor (Cavia porcellus, UniProt Q60492). The following applies: read-out: Ki σ1, mean ± SEM, cited from earlier work.
σ1 receptor (Cavia porcellus, UniProt Q60492), sequence (Q60492 whole entry): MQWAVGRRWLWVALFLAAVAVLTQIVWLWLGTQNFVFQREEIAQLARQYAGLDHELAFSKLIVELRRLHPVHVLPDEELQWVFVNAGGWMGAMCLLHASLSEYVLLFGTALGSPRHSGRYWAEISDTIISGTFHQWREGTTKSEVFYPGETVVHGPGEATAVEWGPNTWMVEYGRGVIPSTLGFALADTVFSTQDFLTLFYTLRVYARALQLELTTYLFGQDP
In assay [3] the test system is σ1 receptor. The following applies: selectivity ratio, cited from earlier work.
Assay [4] has as its target T2, σ2 receptor (Rattus norvegicus, UniProt Q5U3Y7).
T2 sequence (Q5U3Y7 1-176): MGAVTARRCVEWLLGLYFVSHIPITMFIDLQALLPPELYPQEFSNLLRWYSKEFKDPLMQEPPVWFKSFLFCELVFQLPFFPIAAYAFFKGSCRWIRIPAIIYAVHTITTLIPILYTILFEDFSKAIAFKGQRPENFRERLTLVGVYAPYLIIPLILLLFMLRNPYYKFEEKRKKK
The following applies: read-out: Ki σ2, mean ± SEM, cited from earlier work.

In assay [5] the test system is σ2 receptor. The following applies: selectivity ratio, cited from earlier work.
Assay [6] deals with T1, human VAChT. In words: VAChT competitive binding, displacement of. The essentials:
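Postnuclear supernatant (200 µg) from PC12A123.7 cells expressing human VAChT, incubated with (−)-[3H]vesamicol and test compound (0.1–10,000 nM, 10-fold steps) in 110 mM potassium tartrate, 20 mM HEPES pH 7.4, 1 mM DTT, 0.02% sodium azide, 22 °C, 24 h. Duplicate filtration on PEI-coated GF/F filters, buffer washes, scintillation counting. Ki from rectangular hyperbola fit of averaged data; ≥2 independent assays.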

As a reminder, the Ki is the dissociation constant of the complex between target and ligand, obtained from inhibition or displacement. With `O=C(c1ccc(OCCF)cc1)C1CCN(C2Cc3ccccc3CC2O)CC1` (racemic) [(±)-5, (4-(2-fluoroethoxy)phenyl)(1-(3-hydroxy-1,2,3,4-tetrahydronaphthalen-2-yl)piperidin-4-yl)methanone], the figures for the Ki in assay [1] (ref [20]), in assay [2] (ref [20]) and in assay [4] (ref [20]) were 0.038 ± 0.0038 µM, 2.12 ± 0.05 µM and 1.86 ± 0.14 µM, respectively. Also, the σ1/VAChT in assay [3] (ref [20]) was 56. Further, the σ2/VAChT in assay [5] (ref [20]) is listed as 49.

In the case of `O=C(c1ccc(OCCF)nc1)C1CCN(C2Cc3ccccc3CC2O)CC1` (racemic) [(±)-6, (6-(2-fluoroethoxy)pyridin-3-yl)(1-(3-hydroxy-1,2,3,4-tetrahydronaphthalen-2-yl)piperidin-4-yl)methanone], the inhibition constant Ki in assay [1] (ref [23]) is 0.00174 ± 0.00032 µM; in assay [2] (ref [23]), 0.0132 ± 0.0002 µM; in assay [4] (ref [23]), 1.89 ± 0.24 µM. Besides, in assay [3] (ref [23]), the σ1/VAChT is 8. Also, the σ2/VAChT in assay [5] (ref [23]) is on record as 1086.

`O=C(c1ccc(NCCF)cc1)C1CCN(C2Cc3ccccc3CC2O)CC1` (racemic) [(±)-7, (4-((2-Fluoroethyl)amino)phenyl)(1-(3-hydroxy-1,2,3,4-tetrahydronaphthalen-2-yl)piperidin-4-yl)methanone] gave a Ki in assay [6] of 0.00268 ± 0.00023 µM.
